In PMC3220786 (ACS Chemical Biology, 2011):
Where a SMILES comes first, the peptide text is derived from it. [ ]: non-standard residue; d: D form. The star is where a group is joined. NHCH2CH2OH = OCCN*; For = O=C*

Columns and labels:
P. falciparum 3D7 strain = assay: SYBR Green parasite proliferation assay, 3D7; assay type: cell-based, Plasmodium falciparum; conditions: CC50 Ba/F3 / IC50 P. falciparum 3D7
[1] = Cytotoxicity, Ba/F3 cells; assay type: cell-based, murine; conditions: mouse
[2] = system: P. falciparum ATQ-R lines (cytochrome b mutants); assay: SYBR Green proliferation assay, atovaquone-resistant; assay type: cell-based, Plasmodium falciparum; conditions: for shift of IC50 across ATQ-R lines (control compounds) / loss of potency, residue 133 mutants (M133I, M133V): ATQ-R lines vs parental 3D7; for loss of potency, F267V mutant / loss of potency, residue 144 mutant / loss of potency, triple mutant (M133I/V140T/L181V): ATQ-R line vs parental 3D7
[3] = system: P. falciparum ScDHOD-D10attB; assay: SYBR Green proliferation assay, transgenic ScDHOD-D10attB line; assay type: cell-based, Plasmodium falciparum; conditions: for IC50: Plasmodium falciparum, read-out: IC50 values, ScDHOD-D10attB; for shift in IC50, ScDHOD-D10attB vs parental line: transgenic parasites expressing yeast dihydroorotate dehydrogenase
In short: (§1)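 Blood-stage P. falciparum D10attB parental line and ScDHOD-D10attB transgenic line (single integrated copy of yeast DHOD gene) were tested in the SYBR Green proliferation assay. IC50 values are means ± SD of three independent experiments, each in duplicate. The shift compares the transgenic IC50 with the parental IC50.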

P. falciparum D10attB = assay: SYBR Green proliferation assay, parental D10attB line; assay type: cell-based; conditions: Plasmodium falciparum, read-out: IC50 values, D10attB
In short: as §1

[4] = system: Murine pro-B cell line Ba/F3; assay: Cytotoxicity, Ba/F3 cells; assay type: cell-based; conditions: read-out: mammalian cell line CC50; Ba/F3; CellTiter Glo reagent
[5] = system: P. yoelii (17XNL strain) sporozoites; assay: Prophylaxis activity test in sporozoite-infected mice; assay type: in vivo, ICR female mouse
In short: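 ICR female mice (7 weeks, 26–36 g) received 50,000 P. yoelii 17XNL sporozoites via the tail vein. Immediately afterwards they were given a single oral gavage dose of test compound at 50 mg kg–1 in corn oil (5 mice). Parasitemia was checked daily by Giemsa-stained tail-snip blood microscopy. Prepatent period = first day parasitemia was seen. Mice were euthanized above 20% parasitemia.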

[6] = chickens, iv; cited from earlier work
[7] = system: P. yoelii sporozoites in HepG2-A16-CD81EGFP cells; assay type: cell-based, Plasmodium yoelii; conditions: for IC50: Plasmodium yoelii, in Homo sapiens, read-out: IC50, liver stage
[8] = target: T1, P. yoelii cytochrome c reductase (Plasmodium yoelii, UniProt Q7PDA7); assay: Ubiquinol-cytochrome c oxidoreductase; assay type: biochemical
T1 sequence (Q7PDA7 1-376): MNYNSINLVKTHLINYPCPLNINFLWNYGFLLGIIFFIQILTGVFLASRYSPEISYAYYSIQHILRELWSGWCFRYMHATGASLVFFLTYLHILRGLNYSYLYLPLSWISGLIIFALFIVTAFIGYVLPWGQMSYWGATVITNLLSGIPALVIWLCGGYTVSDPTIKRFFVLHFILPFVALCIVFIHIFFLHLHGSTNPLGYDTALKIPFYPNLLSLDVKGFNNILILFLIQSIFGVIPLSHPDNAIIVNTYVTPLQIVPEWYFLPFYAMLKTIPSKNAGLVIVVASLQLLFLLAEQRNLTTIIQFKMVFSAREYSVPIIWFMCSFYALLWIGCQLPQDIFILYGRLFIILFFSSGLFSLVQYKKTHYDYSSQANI
T1 sequence (V7P9V8 31-357 partner): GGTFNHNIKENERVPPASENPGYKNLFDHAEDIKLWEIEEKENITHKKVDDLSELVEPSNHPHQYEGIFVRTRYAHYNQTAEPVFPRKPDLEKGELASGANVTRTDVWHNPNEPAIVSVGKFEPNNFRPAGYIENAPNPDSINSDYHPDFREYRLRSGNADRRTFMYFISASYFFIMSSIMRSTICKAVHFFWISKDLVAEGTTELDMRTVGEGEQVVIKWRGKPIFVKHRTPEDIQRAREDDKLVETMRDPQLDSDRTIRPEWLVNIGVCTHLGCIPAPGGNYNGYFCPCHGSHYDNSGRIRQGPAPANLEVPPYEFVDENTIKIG
T1 sequence (Q7RJI2 1-394 partner): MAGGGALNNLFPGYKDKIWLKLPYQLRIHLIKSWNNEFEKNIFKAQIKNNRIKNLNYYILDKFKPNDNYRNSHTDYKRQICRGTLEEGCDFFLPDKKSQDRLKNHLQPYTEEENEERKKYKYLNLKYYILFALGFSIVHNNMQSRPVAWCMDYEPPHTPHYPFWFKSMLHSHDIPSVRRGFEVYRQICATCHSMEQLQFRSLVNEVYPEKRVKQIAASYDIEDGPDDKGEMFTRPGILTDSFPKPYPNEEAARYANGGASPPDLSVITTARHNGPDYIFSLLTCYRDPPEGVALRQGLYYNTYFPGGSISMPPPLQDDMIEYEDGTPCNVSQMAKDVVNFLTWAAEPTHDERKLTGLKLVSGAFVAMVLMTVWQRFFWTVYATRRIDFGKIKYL

P. falciparum DEC-R line = assay: SYBR Green proliferation assay, decoquinate-resistant; assay type: cell-based, Plasmodium falciparum; conditions: loss of potency against decoquinate-resistant clone

COc1ccc(C[C@H](N)C(=O)N[C@H]2[C@@H](O)[C@H](n3cnc4c(N(C)C)ncnc43)O[C@@H]2CO)cc1 [Puromycin]
therapeutic index CC50/IC50 (P. falciparum 3D7 strain): >14.2
CC50 at 3 days ([1]; Ba/F3 cells): > 1.25 µM

CCCCCCCCNC(C)C(O)c1ccc(SC(C)C)cc1 (centres unmarked) [Suloctidil]
therapeutic index CC50/IC50 (P. falciparum 3D7 strain): 0.6
CC50 at 3 days ([1]; Ba/F3 cells): 0.97 µM

CCOC(=O)c1cnc2cc(OCC3CC3)c(OCC3CC3)cc2c1O [Ciproquinate]
therapeutic index CC50/IC50 (P. falciparum 3D7 strain): >156
CC50 at 3 days ([1]; Ba/F3 cells): > 1.25 µM

CN(C)c1ccc(C(=C2C=CC(=[N+](C)C)C=C2)c2ccc(N(C)C)cc2)cc1 [Gentian violet]
therapeutic index CC50/IC50 (P. falciparum 3D7 strain): >4
CC50 at 3 days ([1]; Ba/F3 cells): > 1.25 µM

OC(c1cc(C(F)(F)F)nc2c(C(F)(F)F)cccc12)C1CCCCN1 (centres unmarked) [mefloquine]
shift of IC50 across ATQ-R lines (control compounds) [2]: 2 fold
IC50 [3]: 0.00402 ± 0.0014 µM
shift in IC50, ScDHOD-D10attB vs parental line [3]: slight increase in mefloquine sensitivity
IC50 (P. falciparum D10attB): 0.00788 ± 0.00164 µM

N=C(N)NCCCCCCCCCCNC(=N)N [Synthalin]
therapeutic index CC50/IC50 (P. falciparum 3D7 strain): >200
CC50 at 3 days ([1]; Ba/F3 cells): > 5.4 µM

Muconomycin B
therapeutic index CC50/IC50 (P. falciparum 3D7 strain): 12.5
CC50 [4]: 0.03 µM

C[C@@H]1C[C@H](C)C[C@H](C)[C@@H](O)CC(=O)O[C@H]([C@@H]2CCC[C@H]2C(=O)O)C/C=C/C=C(/C#N)[C@H](O)[C@@H](C)C1 [Borrelidin]
therapeutic index CC50/IC50 (P. falciparum 3D7 strain): 11.6
CC50 at 3 days ([1]; Ba/F3 cells): 0.959 µM

CCCCCCCCCCOc1cc2c(O)c(C(=O)OCC)cnc2cc1OCC [Decoquinate]
prepatent period (day at which parasitemia was first observed) ([5]; single oral dose with 50,000 sporozoites i.v.): 8 days
loss of potency, F267V mutant [2]: 2 fold
loss of potency, residue 144 mutant [2]: no effect
loss of potency, triple mutant (M133I/V140T/L181V) [2]: 5 fold
loss of potency, residue 133 mutants (M133I, M133V) [2]: did not alter
IC50 [3]: > 1 µM
IC50 (P. falciparum D10attB): 0.0053 ± 0.00124 µM
t1/2 [6]: 9 to 22 h
therapeutic index CC50/IC50 (P. falciparum 3D7 strain): >2,500
therapeutic index CC50/IC50 (P. falciparum 3D7 strain; listed as decoquinate): > 2,500
fold increase in liver stage activity over atovaquone [7]: 10 fold
IC50 [7]: 0.000177 µM
CC50 at 3 days ([1]; Ba/F3 cells): > 12.5 µM
IC50 [8]: 0.097 µM
fold change in IC50, DEC-R clone vs parental 3D7 (P. falciparum DEC-R line): 90 fold

CO\C=C(C(=O)OC)/C(C)=C\C=C\c1ccc(Cl)c(OC)c1 [Strobilurin B]
therapeutic index CC50/IC50 (P. falciparum 3D7 strain): 13.5
CC50 [4]: 3.1 µM

O[Si](CCCN1CCCCC1)(c1ccccc1)C1CCCCC1 (centres unmarked) [HHSiD, Hexahydro-sila-difenidol]
therapeutic index CC50/IC50 (P. falciparum 3D7 strain): >16.4
CC50 [4]: > 1.25 µM

CCCCCCC[N+](CC)(CC)CCCCc1ccc(Cl)cc1 [Clofilium]
therapeutic index CC50/IC50 (P. falciparum 3D7 strain): >2.4
CC50 at 3 days ([1]; Ba/F3 cells): > 1.25 µM

COC[C@H]1C(=O)NCC(=O)N2NCCC[C@H]2C(=O)N(O)[C@H](C)C(=O)O[C@@H](C(C)C)[C@H](NC(=O)[C@](C)(O)[C@]2(O)CC[C@@H](CC(C)C)[C@H](C)O2)C(=O)N2NCCC[C@@H]2C(=O)N1O [Aurantimycin A]
therapeutic index CC50/IC50 (P. falciparum 3D7 strain): 0.5
CC50 [4]: 0.045 µM

CCCOC(=O)C[N+](C)(C)CCOCCCCCCCCCCOCC[N+](C)(C)CC(=O)OCCC [Prodeconium]
therapeutic index CC50/IC50 (P. falciparum 3D7 strain): >156
CC50 [4]: > 6.25 µM

CCC(Cc1cnc2nc(N)nc(N)c2n1)c1ccc(C(=O)N[C@@H](CCC(=O)O)C(=O)O)cc1 (some centres unmarked) [Edatrexate]
therapeutic index CC50/IC50 (P. falciparum 3D7 strain): 0.1
CC50 at 3 days ([1]; Ba/F3 cells): 0.005 µM

COc1ccc2cc3[n+](cc2c1OC)CCc1cc2c(cc1-3)OCO2 [Berberine]
therapeutic index CC50/IC50 (P. falciparum 3D7 strain): 0.6
CC50 at 3 days ([1]; Ba/F3 cells): 0.32 µM

CC(C)[C@@H]1NC(=O)[C@H](C)OC(=O)[C@@H](C(C)C)NC(=O)[C@@H](C(C)C)OC(=O)[C@H](C(C)C)NC(=O)[C@H](C)OC(=O)[C@@H](C(C)C)NC(=O)[C@@H](C(C)C)OC(=O)[C@H](C(C)C)NC(=O)[C@H](C)OC(=O)[C@@H](C(C)C)NC(=O)[C@@H](C(C)C)OC1=O [Valinomycin]
therapeutic index CC50/IC50 (P. falciparum 3D7 strain): 12.8
CC50 at 3 days ([1]; Ba/F3 cells): 0.091 µM

Cl.Cl.O=C(Nc1ccc(C2=NCCCN2)cc1)c1ccc(C(=O)Nc2ccc(C3=NCCCN3)cc2)cc1 [NSC 57153]
therapeutic index CC50/IC50 (P. falciparum 3D7 strain): 1.1
CC50 [4]: 0.55 µM

O=C1C(O)=C([C@H]2CC[C@H](c3ccc(Cl)cc3)CC2)C(=O)c2ccccc21 [atovaquone]
protection / survival of mice ([5]; single oral dose (decoquinate 50 mg kg-1, atovaquone 2.5 mg kg-1)): completely protected
loss of potency, F267V mutant [2]: 20 fold
loss of potency, residue 144 mutant [2]: ~200 fold
loss of potency, triple mutant (M133I/V140T/L181V) [2]: 2000 fold
loss of potency, residue 133 mutants (M133I, M133V) [2]: ~16 fold
IC50 [3]: > 1 µM
shift in IC50, ScDHOD-D10attB vs parental line [3]: > 1900 fold
IC50 (P. falciparum D10attB): 0.000512 ± 0.000164 µM
IC50 [7]: 0.0017 µM
IC50 [8]: 0.0076 µM
fold change in IC50, DEC-R clone vs parental 3D7 (P. falciparum DEC-R line): 4 fold

COc1ccc(C[C@H]2NC[C@H](O)[C@H]2OC(C)=O)cc1 [Anisomycin]
shift of IC50 across ATQ-R lines (control compounds) [2]: nearly invariable
shift in IC50, ScDHOD-D10attB vs parental line [3]: no shift

CC1=C[C@H]2O[C@@H]3C[C@H]4OC(=O)/C=C\C=C\C(=O)OCC/C(C)=C/C(=O)OC[C@@]2(CC1)[C@]4(C)[C@]31CO1 [Verrucarin J]
therapeutic index CC50/IC50 (P. falciparum 3D7 strain): 12.1

CC(C)C[C@@H](NC(=O)[C@H](C)NC(=O)CNC(=O)[C@@H](NC=O)C(C)C)C(=O)N[C@@H](C)C(=O)N[C@@H](C(=O)N[C@H](C(=O)N[C@@H](C(=O)N[C@@H](Cc1c[nH]c2ccccc12)C(=O)N[C@H](CC(C)C)C(=O)N[C@@H](Cc1c[nH]c2ccccc12)C(=O)N[C@H](CC(C)C)C(=O)N[C@@H](Cc1c[nH]c2ccccc12)C(=O)N[C@H](CC(C)C)C(=O)N[C@@H](Cc1c[nH]c2ccccc12)C(=O)NCCO)C(C)C)C(C)C)C(C)C [Gramicidin A] (For-VGA[dL]A[dV]V[dV]W[dL]W[dL]W[dL]W-NHCH2CH2OH)
CC50 at 3 days ([1]; Ba/F3 cells (murine pro-B cell line)): 0.11 µM

CCN(CC)CCOc1ccc2c(c1)C(=O)c1cc(OCCN(CC)CC)ccc1-2 [Tilorone]
therapeutic index CC50/IC50 (P. falciparum 3D7 strain): >12.5
CC50 at 3 days ([1]; Ba/F3 cells): > 12.5 µM
